{"data": "Experimental data collected from several papers", "target": "Serine/threonine-protein kinase PAK 4 (PAK4, Homo sapiens, UniProt O96013)"}
{"SMILES": "CC1=C(C#N)C(c2ccc3c(c2)c(NC(=O)c2ccccc2C)nn3C)C(C#N)=C(C)N1", "test": "cell-free assay, competition with immobilised ligand", "setting": "1 µM", "quantity": "remaining binding", "result": "100%"}
{"SMILES": "FC(F)(F)Oc1cccc(-c2cnc3ccc(-c4ccncc4)nn23)c1", "test": "enzyme activity, inhibitor, radiometric", "setting": "5 µM", "quantity": "activity vs control", "result": "64%"}
{"SMILES": "CCN(CC)CCNC(=O)c1c(C)[nH]c(/C=C2\\C(=O)Nc3ccc(F)cc32)c1C", "test": "enzyme activity, inhibitor", "setting": "0.1 µM", "quantity": "remaining activity", "result": "90%"}
{"SMILES": "O=C(Nc1cnn(-c2csc(C(=O)NC3COC3)c2)c1)Nc1ccccc1Cl", "test": "enzyme activity, inhibitor", "setting": "5 µM", "quantity": "remaining activity", "result": "98.9%"}
{"SMILES": "CNC(=O)c1cc(Oc2ccc(NC(=O)Nc3ccc(Cl)c(C(F)(F)F)c3)cc2)ccn1", "test": "enzyme activity, inhibitor", "setting": "0.3 µM", "quantity": "inhibition", "result": "-11%"}
{"SMILES": "COc1cc(Nc2cnc(C#N)c(O[C@H](C)CN(C)C)n2)ncc1-c1cnn(C)c1", "test": "enzyme activity, inhibitor, radiometric", "setting": "10 µM", "quantity": "remaining activity", "result": "70%"}
{"SMILES": "CC(C)(C)c1nc(-c2cccc(NS(=O)(=O)c3c(F)cccc3F)c2F)c(-c2ccnc(N)n2)s1", "test": "enzyme activity, inhibitor, radiometric", "setting": "1 µM", "quantity": "remaining activity", "result": "68%"}
{"SMILES": "COc1cc(/C=C/C(=O)CC(=O)/C=C/c2ccc(O)c(OC)c2)ccc1O", "test": "enzyme activity, inhibitor", "setting": "1 µM", "quantity": "activity vs control", "result": "78%"}
{"SMILES": "CC(C)(C)C(=O)c1sc(NC2CCCCC2)nc1N", "test": "enzyme activity, inhibitor", "setting": "10 µM", "quantity": "remaining activity", "result": "88%"}
{"SMILES": "Nc1cnc(N2CCc3cc(S(=O)(=O)Nc4c(F)cc(Cl)cc4F)cc(N4CCCC4=O)c32)nc1", "test": "cell-free assay, competition with immobilised ligand", "setting": "1 µM", "quantity": "remaining binding", "result": "89%"}
{"SMILES": "FC(F)c1nc2ccccc2n1-c1nc(N2CCOCC2)nc(N2CCOCC2)n1", "test": "enzyme activity, inhibitor", "setting": "10 µM", "quantity": "remaining activity", "result": "92%"}
{"SMILES": "CS(=O)(=O)Nc1cccc(-c2csc(NC(=O)CSc3nc4nccnc4c(=O)n3CCc3ccccc3)n2)c1", "test": "enzyme activity, inhibitor", "setting": "10 µM", "quantity": "inhibition", "result": "4%"}
{"SMILES": "COc1cc(-c2cc(-c3ccc(N4CCNCC4)cc3)cnc2C)cc(OC)c1OC", "test": "enzyme activity, inhibitor", "setting": "1 µM", "quantity": "inhibition", "result": "4%"}
{"SMILES": "Cc1ccc(Nc2nccc(N(C)c3ccc4c(C)n(C)nc4c3)n2)cc1S(N)(=O)=O", "test": "enzyme activity, inhibitor", "setting": "10 µM", "quantity": "inhibition", "result": "35%"}
{"SMILES": "Cc1[nH]c(/C=C2\\C(=O)Nc3ccc(F)cc32)c(C)c1C(=O)N[C@H]1CCN(C(=O)N(C)C)C1", "test": "enzyme activity, inhibitor", "setting": "0.1 µM", "quantity": "remaining activity", "result": "109%"}
{"SMILES": "c1ccc(N2CCN(Cc3nc4ccccc4[nH]3)CC2)nc1", "test": "cell-free assay, competition with immobilised ligand", "setting": "1 µM", "quantity": "remaining binding", "result": "93%"}
{"SMILES": "CSc1nc(C)c(-c2ccnc(Nc3ccc(N4CCOCC4)cc3)c2)[nH]1", "test": "enzyme activity, inhibitor", "setting": "10 µM", "quantity": "inhibition", "result": "-3.9%"}
{"SMILES": "CCCS(=O)(=O)Nc1ccc(F)c(C(=O)c2c[nH]c3ncc(-c4ccc(Cl)cc4)cc23)c1F", "test": "enzyme activity, inhibitor", "setting": "1 µM", "quantity": "inhibition", "result": "< 10%"}
{"SMILES": "CS(=O)(=O)N1CCCC(NC(=O)[C@H](CCC2CCCCC2)NC(=O)c2ccc(CNc3ncnc4c3nnn4-c3ccccc3)cc2)C1 (stereo partly shown)", "test": "cell-free assay, competition with immobilised ligand", "setting": "0.1 µM", "quantity": "remaining binding", "result": "100%"}
{"SMILES": "CCN(CC)CCNC(=O)c1c(C)[nH]c(/C=C2\\C(=O)Nc3ccc(F)cc32)c1C", "test": "enzyme activity, inhibitor", "setting": "0.3 µM", "quantity": "inhibition", "result": "-9%"}
{"SMILES": "CN(c1ncccc1CNc1nc(Nc2ccc3c(c2)CC(=O)N3)ncc1C(F)(F)F)S(C)(=O)=O", "test": "enzyme activity, inhibitor", "setting": "1 µM", "quantity": "inhibition", "result": "88.5%"}
{"SMILES": "CS(=O)(=O)CCNCc1ccc(-c2ccc3ncnc(Nc4ccc(OCc5cccc(F)c5)c(Cl)c4)c3c2)o1", "test": "cell-free assay", "setting": "0.5 µM", "quantity": "remaining signal", "result": "89.9%"}
{"SMILES": "Cc1ccc(C(=O)NCc2ccsc2)cc1C#Cc1cn(C(C)C)c2ncnc(N)c12", "test": "enzyme activity, inhibitor", "setting": "1 µM", "quantity": "activity vs control", "result": "102%"}
{"SMILES": "CC/C(=N\\NC(=O)NCc1cccc(O)c1)c1ccc(O)c(C)c1O", "test": "enzyme activity, inhibitor", "setting": "0.1 µM", "quantity": "inhibition", "result": "10.6%"}
{"SMILES": "C[C@@H]1CN(c2cc(-c3n[nH]c4ccc(OC5(C)CC5)cc34)ncn2)C[C@H](C)O1", "test": "cell-free assay, competition with immobilised ligand", "setting": "0.1 µM", "quantity": "remaining binding", "result": "97%"}
{"SMILES": "Cc1cnc(NC2CCOCC2)nc1-n1cnc(C(=O)NC(CN)c2cc(F)cc(Cl)c2)c1 (stereo not shown)", "test": "enzyme activity, inhibitor, radiometric", "setting": "1 µM", "quantity": "remaining activity", "result": "96%"}
{"SMILES": "Cc1sc(C(=O)NC2COC2)cc1-n1cc(NC(=O)Nc2c(F)cccc2Cl)cn1", "test": "enzyme activity, inhibitor", "setting": "10 µM", "quantity": "remaining activity", "result": "106%"}
{"SMILES": "Nc1nc(NC2CCCCC2)sc1C(=O)c1ccccc1", "test": "enzyme activity, inhibitor", "setting": "10 µM", "quantity": "remaining activity", "result": "88%"}
{"SMILES": "COc1cccc(CNC(=O)c2nc3scc(COCc4ccc(C(=O)O)cc4)c3c(=O)[nH]2)c1", "test": "cell-free assay, competition with immobilised ligand", "setting": "1 µM", "quantity": "remaining binding", "result": "100%"}
{"SMILES": "C=CC(=O)Nc1cc(Nc2nccc(Nc3cc(Cl)c(F)cc3C(C)(C)O)n2)c(OC)cc1N1CC[C@@H](N(C)C)C1", "test": "enzyme activity, inhibitor", "setting": "1 µM", "quantity": "inhibition", "result": "5%"}
{"SMILES": "CN(c1ccnc(CNc2nc(Nc3ccc4c(c3)CC(=O)N4)ncc2C(F)(F)F)n1)S(C)(=O)=O", "test": "cell-free assay, competition with immobilised ligand", "setting": "1 µM", "quantity": "remaining binding", "result": "52%"}
{"SMILES": "Oc1ccc(-c2nc(-c3ccncc3)c(-c3ccc(F)cc3)[nH]2)cc1", "test": "cell-free assay", "setting": "0.5 µM", "quantity": "remaining signal", "result": "98.6%"}
{"SMILES": "O=C1NC(c2ccccn2)Sc2ccccc21 (stereo not shown)", "test": "cell-free assay, competition with immobilised ligand", "setting": "1 µM", "quantity": "remaining binding", "result": "84%"}
{"SMILES": "COc1cc2ncnc(Nc3ccc(F)c(Cl)c3)c2cc1OCCCN1CCOCC1", "test": "cell-free assay", "setting": "0.5 µM", "quantity": "remaining signal", "result": "90.2%"}
